PTPN22 act – activators of human LYP (PTPN22) phosphatase; Q9Y2R2; recombinant LYP, DiFMUP fluorescence; 0 = plate median, 100 = signal doubled; activation, % at 2 µM; AID 697; 0.11% of 96,000 active;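 active means activation at 2 µM above a set limit, the mean plus 5 SD, cut at about 37% in these data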
Target sequence (Q9Y2R2 whole entry, looked up): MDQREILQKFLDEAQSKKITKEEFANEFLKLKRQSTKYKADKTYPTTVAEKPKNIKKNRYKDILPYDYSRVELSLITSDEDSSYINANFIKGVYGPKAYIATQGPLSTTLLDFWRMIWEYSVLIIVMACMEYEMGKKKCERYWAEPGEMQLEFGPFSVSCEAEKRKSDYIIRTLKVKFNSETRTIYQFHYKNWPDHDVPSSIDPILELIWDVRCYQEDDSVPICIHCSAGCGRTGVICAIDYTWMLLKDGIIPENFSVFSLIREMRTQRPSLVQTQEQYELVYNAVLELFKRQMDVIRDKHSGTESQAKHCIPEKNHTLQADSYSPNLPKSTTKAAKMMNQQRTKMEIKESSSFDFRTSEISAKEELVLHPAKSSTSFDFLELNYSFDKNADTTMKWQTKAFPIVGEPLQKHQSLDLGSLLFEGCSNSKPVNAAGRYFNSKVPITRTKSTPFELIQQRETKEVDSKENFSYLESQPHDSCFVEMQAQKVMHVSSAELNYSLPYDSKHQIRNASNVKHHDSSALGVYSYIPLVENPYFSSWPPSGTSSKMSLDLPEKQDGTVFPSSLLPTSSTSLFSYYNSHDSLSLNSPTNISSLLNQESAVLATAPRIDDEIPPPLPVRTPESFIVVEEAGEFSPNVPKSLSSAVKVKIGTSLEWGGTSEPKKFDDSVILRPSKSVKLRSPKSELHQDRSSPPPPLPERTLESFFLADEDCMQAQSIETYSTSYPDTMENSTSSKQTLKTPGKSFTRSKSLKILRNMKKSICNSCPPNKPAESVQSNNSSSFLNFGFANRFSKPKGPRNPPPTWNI
PLK1 PBD inh – blocks phosphopeptide binding to human Plk1 polo box domain; P53350; Plk1 PBD phosphopeptide binding, fluorescence polarization; inhibition, %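 (tested at about 20 µM)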; 0.13% of 97,000 active; in the data active means inhibition above about 34%, passing the limit was not always enough
Rev-RRE block – disrupts HIV-1 Rev binding to RRE RNA; P05866; 0.79% of 97,000 active; inhibition, % at 8 µM; Rev peptide-RRE RNA binding, FRET;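 active means inhibition above the screen-wide mean plus 3 SD, cut at about 35% in these data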;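 further: 0% = median DMSO wells and 100% = median Neomycin B control wells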
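System: Cy5-labelled duplex RRE RNA binding fluorescein-labelled HIV Rev peptide; Signal: fluorescein-to-Cy5 FRET, 480 nm excitation; Also added: labelled Rev peptide; Compound: one concentration, 8 µM nominal; Buffer or medium: HEPES pH 7.5 salt buffer with EDTA; Read-out: % inhibition of FRET ratio versus controls; Schedule: 5 min preincubation and 15 min binding, 25 °C.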
EphB4 ephrin blk – antagonists of human EphB4-ephrin-B2 interaction | AID 720 | inhibition, % at 7 µM | 0.15% of 97,000 active | P54760 | EphB4 LBD / TNYL-RAW-Alexa532 peptide, fluorescence polarization;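 active means inhibition above the screen-wide mean inhibition plus 3 SD, cut at about 15% in these data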;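 further: 0% = DMSO wells and 100% = excess unlabeled TNYL-RAW peptide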
PLK1 inh – PLK1 (human) kinase inhibition; P53350; recombinant PLK1 kinase, TR-FRET peptide phosphorylation; inhibition, % at 10 µM; AID 619; 0.53% of 97,000 active;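 active means inhibition of 50% or more in the single-concentration screen; inactive means inhibition below 50%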;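 further: 0% = DMSO max control and 100% = H-89 dihydrochloride min control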
LYP inh 2 – LYP (human) phosphatase inhibition; Q9Y2R2; 0.21% of 96,000 active; recombinant LYP catalytic domain, DiFMUP fluorescence; inhibition, % at 2 µM;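 active means inhibition at 2 µM at or above a set limit, the screen mean plus 3 SD, cut at about 24% in these data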;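 further: 0% = DMSO with enzyme and 100% = enzyme fully blocked by orthovanadate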
Redox H2O2 DR – redox cycling H2O2 generation counter-screen for Plk1 PBD | shares compounds with PLK1 PBD inh | DTT | EC50, µM | 120 tested, under 10 active | AID 876; call rule not given here
* marks the source's active call; other numbers are inactive results; / = no result given; [ ] = another dose, or the depositor's remark. Shown are actives, neighbours in structure and some others; about 2% of the full set was active somewhere.

SMILES | PTPN22 act | PLK1 PBD inh | Rev-RRE block | EphB4 ephrin blk | PLK1 inh | LYP inh 2 | Redox H2O2 DR
O=C(CC1C(=O)NCCN1C(=S)Nc1ccccc1)Nc1ccc2c(c1)OCCO2 (stereo not given) | -2 | 43* | 3 | 4 | -1 | 6 | >50
O=C(NCc1nc2ncc(Br)cc2[nH]1)c1ccccc1 | 5 | -14 | 12 | 3 | 35 | -6 | /
C=CCSc1nccc(-c2cc(Cl)sc2Cl)n1 | -8 | 46* | 19 | 1 | -2 | 8 | >50
N#CCSc1nccc(-c2cc(Cl)sc2Cl)n1 | -4 | 22 | 3 | 2 | 5 | 3 | /
O=C(CNS(=O)(=O)c1ccccc1)Nc1ccc(C(F)(F)F)cc1 | -4 | 24 | 4 | -2 | -10 | 7 | /
Cc1cc(NC(=O)c2cc(C(C)C)on2)nn1Cc1ccc(Cl)cc1 | 1 | -6 | 16 | 1 | -9 | -2 | /
COc1cccc(OC)c1C(=O)N1CCN(c2ccccn2)CC1 | -2 | 38* | -1 | -5 | -12 | 4 | >50
O=C(NC1(C(F)(F)F)NC(=O)N(CC2CCCCC2)C1=O)c1ccco1 (stereo not given) | -8 | 63* | 7 | 4 | -3 | 5 | >50
Fc1ccc(Cn2nnnc2CN2CCN(C3CCCC3)CC2)cc1 | 7 | 45* | -1 | 5 | -5 | -10 | >50
CCOC(=O)Cn1nc(C)n(-c2ccc(C(C)(C)C)cc2)c1=O | 8 | -26 | -3 | 4 | -15 | -6 | /
CN1C(=O)CCC1(O)c1ccccc1 (stereo not given) | -2 | -7 | 6 | -4 | -6 | 8 | /
COc1ccccc1-c1cc(C(F)(F)F)n2ncc(S(=O)(=O)c3ccccc3)c2n1 | -12 | 18 | 3 | 4 | -9 | 16 | /
Cc1cccc(-n2c(CCn3nc(C)c([N+](=O)[O-])c3C)n[nH]c2=S)c1 | -13 | 46* | 5 | -4 | -7 | 16 | >50
COc1cc(S(=O)(=O)N2CCCCCC2)ccc1-n1cnnn1 | 5 | 38* | -5 | 2 | -2 | -2 | >50
CCCCN1C2CCCC1CC(NC(=O)N(C(C)C)C(C)C)C2 (stereo not given) | 2 | 2 | 8 | 0 | -3 | -2 | /
Cn1c(=O)c2c(nc(NCC3CCCO3)n2Cc2cccc(Br)c2)n(C)c1=O (stereo not given) | 3 | -18 | 7 | 6 | -6 | 0 | /
COC(=O)c1ccc(NC(=O)CCn2c(=O)oc3ccccc32)cc1 | -10 | -5 | 0 | 2 | -2 | 9 | /
CC(=O)N(/N=C1\Sc2ccccc2C1=O)c1ccccc1C | 6 | 125* | 9 | 7 | -15 | -5 | >50
O=C(NCc1cccnc1)C1CC(=O)N(CCc2ccccc2)C1 (stereo not given) | 17 | -22 | 3 | -9 | 0 | -21 | /
Cc1ccc(Cl)cc1NC1=C/C(=N\S(=O)(=O)c2cccs2)c2ccccc2C1=O | -1 | -17 | 5 | 1 | -2 | 1 | /
Cn1nc(-c2ccc(Cl)cc2)nc2c(=O)n(C)c(=O)nc1-2 | -44 | 65* | 26 | 0 | 2 | 45* | >50
COc1ccc(OCC(=O)Nc2sc3c(c2C(=O)NCC2CCCO2)CCC3)cc1 (stereo not given) | -4 | -8 | 6 | 5 | -8 | 5 | /
CCCc1nc2sc3c(c2c(=O)n1NC(=O)CCC(=O)O)CCCC3 | -7 | 46* | 3 | -6 | -5 | 10 | >50
O=C(Cc1ccc(Cl)cc1)NCCN1CCCC1 | -8 | 48* | 3 | -6 | -11 | 5 | >50
CCn1c(-c2ccccc2Cl)nn(CC(=O)Nc2ccccc2C)c1=S | 5 | 14 | -2 | 2 | 1 | -1 | /
SMILES | PTPN22 act | PLK1 PBD inh | Rev-RRE block | EphB4 ephrin blk | PLK1 inh | LYP inh 2 | Redox H2O2 DR
Cc1cc(Br)ccc1NC(=O)CN1C(=O)C2C3CC(c4ccccc4)C(C3)C2C1=O (stereo not given) | 5 | -18 | 4 | 0 | -4 | -1 | /
c1ccc(NCc2nnc3n2CCCCC3)cc1 | -11 | 45* | 6 | 3 | -17 | 10 | >50
O=C(Nc1cccn(Cc2c(Cl)cccc2Cl)c1=O)c1c(Cl)cccc1Cl | -1 | 51* | 7 | 2 | -10 | 3 | >50
Cc1oc2c(c1C(=O)c1ccccc1)C(=O)C(=O)c1ccccc1-2 | 2 | 124* | 4 | 5 | 0 | -1 | >50
O=C(COc1ccccc1)N(CCc1ccccc1)c1nc(-c2ccc(F)cc2)cs1 | 4 | 8 | 21 | 9 | -7 | 0 | /
CCN(CC)C(=O)N1CCc2ccccc2C1CN1C(=O)c2ccccc2C1=O (stereo not given) | -10 | -10 | 8 | 0 | -4 | 9 | /
COc1ccc(Cn2c(=O)sc3ccccc32)cc1 | -8 | 54* | 10 | -5 | -6 | 6 | >50
Oc1c(C=Nc2cccnc2)sc2ccccc12 | 1 | -21 | 23 | -2 | -10 | -3 | /
CC(=O)N1CCc2cc(Br)cc(S(=O)(=O)NCc3ccccn3)c21 | -6 | 56* | 2 | 0 | -4 | 6 | >50
CCn1c(SCC(=O)Nc2cc(OC)ccc2OC)nnc1C1CCCCC1 | 0 | -2 | 5 | 1 | 0 | -3 | /
O=C1CCC(C(=O)O)(c2ccccc2)C1 (stereo not given) | 8 | 46* | 11 | -3 | -9 | -8 | >50
CCn1c(CNC(=O)Cc2ccc(OC)cc2)nnc1SCC(=O)Nc1nccs1 | -6 | 1 | 0 | -4 | -7 | 5 | /
COc1cccc(OC)c1C(=O)OCC(=O)Nc1ccc(OC(F)(F)F)cc1 | -10 | -27 | 9 | 4 | -13 | 8 | /
Cc1ccc(NC2=C/C(=N\S(=O)(=O)c3cccs3)c3ccccc3C2=O)c(C)c1 | -3 | 62* | 4 | 5 | 5 | 3 | >50
C#CCOC(=O)Nc1ccc(=O)n(Cc2c(Cl)cccc2Cl)c1 | 8 | -2 | 4 | -1 | 0 | -5 | /
CCC(=O)Nc1ccc(-c2nnc(SCC(=O)Nc3nccs3)n2C)cc1 | 12 | 47* | -4 | -1 | 19 | -14 | >50
O=C(Cn1c(O)c(/C=C2\C=Nc3ccccc32)sc1=O)Nc1ccc2c(c1)OCO2 | -4 | 23 | 14 | 2 | -6 | 10 | /
Cc1cc(S(=O)(=O)N2CCN(c3ccc(F)cc3)CC2)c(C)s1 | 0 | 8 | 10 | 3 | -9 | -1 | /
CC(C)(C)NC(=O)CC(CC(=O)O)c1ccccc1 (stereo not given) | -4 | 45* | 6 | 6 | -4 | 2 | >50
Cc1ccc(C(=O)Nc2cnc3sc(C)nn3c2=O)cc1 | 0 | 34* | 7 | 1 | -15 | -1 | >50
CN(C)c1ccc(C(=O)Nc2nc3c(s2)CCCC3)cc1 | -17 | 46* | 4 | 1 | -3 | 15 | >50

Assay outcomes: PubChem, several laboratories
